Measurements taken from ChEMBL document CHEMBL1123674, “Synthesis and antitumor activity of fluorine-substituted 4-amino-2(1H)-pyridinones and their nucleosides. 3-Deazacytosines” (J Med Chem, 1987).
Each block holds one compound with its values, some of them ahead of it.

Columns and labels:
[1] = test system: L1210; test: Compound was tested for mean survival time of treated mice in days / mean survival time of control mice x 100 against L1210 lymphoid leukemia cells; format: functional, Mus musculus
Summary of the method: (§1)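 CD2F1 mice in groups of six received 1 × 10⁵ L1210 lymphoid leukemia cells ip. Dosing was ip, once a day for 5 days, starting 24 h after tumor inoculation, under standard NCI protocol. %T/C = (mean survival time of treated mice in days / mean survival time of controls) × 100. Toxic deaths were excluded from the %T/C calculation.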

[2] = test system: L1210; test: Compound was tested for its inhibitory activity against L1210 lymphoid leukemia; format: functional, cell-based; conditions: Mus musculus
[3] = test system: L1210; test: Antitumor activity against L1210 lymphoid leukemia in CD2F1 mice at […] and measured as mean weight change (days 5 minus 1) of treated mice minus mean weight change of control mice before second treatment was reported; format: functional, Mus musculus
[4] = test system: L1210; test: Antitumor activity against L1210 lymphoid leukemia in CD2F1 mice at 200 mg/injection and measured as mean weight change (days 5 minus 1) of treated mice minus mean weight change of control mice before second treatment was reported; format: functional, Mus musculus
Summary of the method: (§2)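 CD2F1 mice, in groups of six, were inoculated ip with 1 × 10⁵ L1210 lymphoid leukemia cells. Dosing was ip once daily for 5 days, starting 24 h after inoculation. Toxicity was scored as the mean weight change of treated mice (day 5 minus day 1) minus the mean weight change of control mice.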

[5] = test system: L1210; test: Antitumor activity against L1210 lymphoid leukemia in CD2F1 mice at a dose of 100 mg/injection and difference between estimated tumor burdens before second treatment; format: functional, Mus musculus
Summary of the method: (§3)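 CD2F1 mice, in groups of six, received 1 × 10⁵ L1210 cells ip and were dosed ip once daily for 5 days from 24 h after inoculation. Net cell kill is the estimated change in tumor burden from before the first dose to just after the last. It is calculated as (T − C − Rx)/3.32Td, using the tumor doubling time observed in that test and survival after the last treatment.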

[6] = test system: L1210; test: Antitumor activity against L1210 lymphoid leukemia in CD2F1 mice at 50 mg/injection and measured as mean weight change (days 5 minus 1) of treated mice minus mean weight change of control mice before first treatment was reported; format: functional, Mus musculus; summary of the method: as §2
[7] = test system: L1210; test: Antitumor activity against L1210 lymphoid leukemia in CD2F1 mice at 300 mg/injection and measured as mean survival time of treated mice in days/mean survival time of control mice x 100 before first treatment was reported; format: functional, Mus musculus; summary of the method: as §1
[8] = test system: L1210; test: Antitumor activity against L1210 lymphoid leukemia in CD2F1 mice at a dose of 50 mg/injection measured as difference between estimated tumor burdens before first treatment; format: functional, Mus musculus; summary of the method: as §3
[9] = test system: L1210; test: Antitumor activity against L1210 lymphoid leukemia in CD2F1 mice at 100 mg/injection and measured as mean weight change (days 5 minus 1) of treated mice minus mean weight change of control mice before second treatment was reported; format: functional, Mus musculus; summary of the method: as §2
[10] = test system: L1210; test: Antitumor activity against L1210 lymphoid leukemia in CD2F1 mice at a dose of 100 mg/injection measured as difference between estimated tumor burdens before first treatment; format: functional, Mus musculus; summary of the method: as §3
[11] = test system: L1210; test: Antitumor activity against L1210 lymphoid leukemia in CD2F1 mice at 25 mg/injection and measured as mean survival time of treated mice in days/mean survival time of control mice x 100 before second treatment was reported; format: functional, Mus musculus; summary of the method: as §1
[12] = test system: L1210; test: Antitumor activity against L1210 lymphoid leukemia in CD2F1 mice at 200 mg/injection and measured as mean survival time of treated mice in days/mean survival time of control mice x 100 before second treatment was reported; format: functional, Mus musculus; summary of the method: as §1
[13] = test system: L1210; test: Antitumor activity against L1210 lymphoid leukemia in CD2F1 mice at a dose of 200 mg/injection measured as difference between estimated tumor burdens before first treatment; format: functional, Mus musculus; summary of the method: as §3
[14] = test system: L1210; test: Ability to inhibit growth of L1210 lymphocyte leukemia cell in culture; format: functional, cell-based; conditions: Mus musculus
[15] = test system: L1210; test: Antitumor activity against L1210 lymphoid leukemia in CD2F1 mice at 50 mg/injection and measured as mean survival time of treated mice in days/mean survival time of control mice x 100 before second treatment was reported; format: functional, Mus musculus; summary of the method: as §1
[16] = test system: L1210; test: Antitumor activity against L1210 lymphoid leukemia in CD2F1 mice at 100 mg/injection and measured as mean weight change (days 5 minus 1) of treated mice minus mean weight change of control mice before first treatment was reported; format: functional, Mus musculus; summary of the method: as §2
[17] = test system: L1210; test: Antitumor activity against L1210 lymphoid leukemia in CD2F1 mice at 25 mg/injection and measured as mean weight change (days 5 minus 1) of treated mice minus mean weight change of control mice before second treatment was reported; format: functional, Mus musculus; summary of the method: as §2
[18] = test system: L1210; test: Antitumor activity against L1210 lymphoid leukemia in CD2F1 mice at a dose of 25 mg/injection measured as difference between estimated tumor burdens before second treatment; format: functional, Mus musculus; summary of the method: as §3
[19] = test system: L1210; test: Antitumor activity against L1210 lymphoid leukemia in CD2F1 mice at 300 mg/injection and mean weight change (days 5 minus 1) of treated mice minus mean weight change of control mice before first treatment was reported; format: functional, Mus musculus; summary of the method: as §2
[20] = test system: L1210; test: Antitumor activity against L1210 lymphoid leukemia in CD2F1 mice at 25 mg/injection and measured as mean weight change (days 5 minus 1) of treated mice minus mean weight change of control mice before first treatment was reported; format: functional, Mus musculus; summary of the method: as §2
[21] = test system: L1210; test: Antitumor activity against L1210 lymphoid leukemia in CD2F1 mice at 100 mg/injection and measured as mean survival time of treated mice in days/mean survival time of control mice x 100 before first treatment was reported; format: functional, Mus musculus; summary of the method: as §1
[22] = test system: L1210; test: Antitumor activity against L1210 lymphoid leukemia in CD2F1 mice at 200 mg/injection and measured as mean survival time of treated mice in days/mean survival time of control mice x 100 before first treatment was reported; format: functional, Mus musculus; summary of the method: as §1
[23] = test system: L1210; test: Antitumor activity against L1210 lymphoid leukemia in CD2F1 mice at […] and measured as mean survival time of treated mice in days/mean survival time of control mice x 100 before second treatment was reported; format: functional, Mus musculus
[24] = test system: L1210; test: Antitumor activity against L1210 lymphoid leukemia in CD2F1 mice at 50 mg/injection and measured as mean weight change (days 5 minus 1) of treated mice minus mean weight change of control mice before second treatment was reported; format: functional, Mus musculus; summary of the method: as §2
[25] = test system: L1210; test: Antitumor activity against L1210 lymphoid leukemia in CD2F1 mice at 200 mg/injection and measured as mean weight change (days 5 minus 1) of treated mice minus mean weight change of control mice before first treatment was reported; format: functional, Mus musculus; summary of the method: as §2
[26] = test system: L1210; test: Antitumor activity against L1210 lymphoid leukemia in CD2F1 mice at 25 mg/injection and measured as mean survival time of treated mice in days/mean survival time of control mice x 100 before first treatment was reported; format: functional, Mus musculus; summary of the method: as §1
[27] = test system: L1210; test: Antitumor activity against L1210 lymphoid leukemia in CD2F1 mice at a dose of 50 mg/injection measured as difference between estimated tumor burdens before second treatment; format: functional, Mus musculus; summary of the method: as §3
[28] = test system: L1210; test: Antitumor activity against L1210 lymphoid leukemia in CD2F1 mice at a dose of 25 mg/injection measured as difference between estimated tumor burdens before first treatment; format: functional, Mus musculus; summary of the method: as §3
[29] = test system: L1210; test: Antitumor activity against L1210 lymphoid leukemia in CD2F1 mice at a dose of […] measured as difference between estimated tumor burdens before second treatment; format: functional, Mus musculus
[30] = test system: L1210; test: Antitumor activity against L1210 lymphoid leukemia in CD2F1 mice at a dose of 300 mg/injection measured as difference between estimated tumor burdens before first treatment; format: functional, Mus musculus; summary of the method: as §3
[31] = test system: L1210; test: Antitumor activity against L1210 lymphoid leukemia in CD2F1 mice at 100 mg/injection and measured as mean survival time of treated mice in days/mean survival time of control mice x 100 before second treatment was reported; format: functional, Mus musculus; summary of the method: as §1
[32] = test system: L1210; test: Antitumor activity against L1210 lymphoid leukemia in CD2F1 mice at 50 mg/injection and measured as mean survival time of treated mice in days/mean survival time of control mice x 100 before first treatment was reported; format: functional, Mus musculus; summary of the method: as §1
[33] = test system: L1210; test: Compound was tested for percent increase in life span against L1210 lymphoid leukemia; format: functional, Mus musculus
[34] = test system: P388; test: Compound was tested for mean survival time of treated mice in days / mean survival time of control mice x 100 against P388 lymphoid leukemia cells; Inactive; format: functional, Mus musculus
[35] = test system: L1210; test: Compound was tested for the concentration required to inhibit the growth rate of the control L1210 cells by 50%; Value ranges from 2.60-4.71; format: functional; conditions: Mus musculus, read-out: ID50 (the source's name)

Structure (SMILES): Nc1ccn([C@H]2C[C@H](O)[C@@H](CO)O2)c(=O)c1F
- T/C [1]: <125%

- IC50 [2]: 12.5 µM
Structure (SMILES): CC(=O)Nc1ccn([C@@H]2O[C@H](COC(C)=O)[C@@H](OC(C)=O)[C@H]2OC(C)=O)c(=O)c1F

Structure (SMILES): C[C@@]1(n2cc(F)c(N)c(F)c2=O)C[C@H](O)[C@@H](CO)O1
- T/C [1]: <125%

Structure (SMILES): Nc1ccn(C2O[C@H](CO)[C@@H](O)[C@H]2O)c(=O)c1F (some centres not stated)
- BWD [3]: -0.5
- BWD [4]: -3.4
- Net log kill [5]: 5.54
- BWD [6]: -1.7
- T/C [7]: 230%
- Net log kill [8]: 2.2
- BWD [9]: -1.3
- Net log kill [10]: 2.93
- T/C [11]: 157%
- T/C [12]: 208%
- Net log kill [13]: 3.91
- IC50 [14]: 10.7 µM
- T/C [15]: 185%
- BWD [16]: -3
- BWD [17]: -1
- Net log kill [18]: 0.78
- BWD [19]: -4.7
- BWD [20]: -1
- T/C [21]: 193%
- T/C [22]: 208%
- T/C [23]: 136%
- BWD [24]: -1.1
- BWD [25]: -4.8
- T/C [26]: 169%
- Net log kill [27]: 3.01
- Net log kill [28]: 1.3
- Net log kill [29]: -0.97
- Net log kill [30]: 5.37
- T/C [31]: 216%
- T/C [32]: 182%

Structure (SMILES): Nc1ccn([C@@H]2O[C@H](CO)[C@@H](O)[C@@H]2O)c(=O)n1 [CYTARABINE]
- ILS [33]: >161%

Structure (SMILES): Nc1c(F)cn([C@H]2C[C@H](O)[C@@H](CO)O2)c(=O)c1F
- T/C [1]: <125%

Structure (SMILES): Nc1c(F)cnc(O)c1F
- T/C [34]: <125%
- IC50 [35]: 47.1 µM

- IC50 [2]: 17.8 µM
Structure (SMILES): Nc1ccn([C@@H]2O[C@H](CO)[C@@H](O)[C@H]2O)c(=O)c1

Structure (SMILES): Nc1ccn([C@H]2C[C@H](O)[C@@H](CO)O2)c(=O)n1 [DOXECITINE]
- ILS [33]: >161%

Structure (SMILES): Nc1ccnc(O)c1F
- T/C [34]: <125%

Structure (SMILES): Nc1c(F)cn(C2O[C@H](CO)[C@@H](O)[C@H]2O)c(=O)c1F (some centres not stated)
- T/C [1]: <125%

- IC50 [2]: 0.409 µM
Structure (SMILES): Nc1ncn([C@@H]2O[C@H](CO)[C@@H](O)[C@H]2O)c(=O)n1 [AZACITIDINE]

Structure (SMILES): Nc1c(F)cnc(F)c1F
- T/C [34]: <125%
- IC50 [35]: 47.1 µM

- IC50 [2]: 0.393 µM
Structure (SMILES): Nc1ncn([C@H]2C[C@H](O)[C@@H](CO)O2)c(=O)n1 [DECITABINE]

Structure (SMILES): Nc1c(F)c(O)nc(F)c1F
- T/C [34]: <125%
- IC50 [35]: 47.1 µM

Structure (SMILES): Nc1cc(O)nc(F)c1
- T/C [34]: <125%

Structure (SMILES): NNc1nc(F)c(F)c(N)c1F
- T/C [34]: <125%
- IC50 [35]: 47.1 µM

Structure (SMILES): Nc1nc(=O)n([C@H]2C[C@H](O)[C@@H](CO)O2)cc1F
- ILS [33]: >161%

Structure (SMILES): Nc1cc(O)ncc1F
- T/C [34]: <125%
